Reference: ChEMBL document CHEMBL3352043, “Discovery of small-molecule inhibitors selectively targeting the DNA-binding domain of the human androgen receptor” (J Med Chem, 2014)
Where a chain is given by its changes, count along the chain named. Active and inactive are the calls of the source. No cut-off for these calls is given here.

Experiments:
[1] = biological target: T1, Estrogen receptor (Homo sapiens) (UniProt P03372); assay: Inhibition of ERalpha (unknown origin) transcriptional activity at […]
T1 sequence (whole entry): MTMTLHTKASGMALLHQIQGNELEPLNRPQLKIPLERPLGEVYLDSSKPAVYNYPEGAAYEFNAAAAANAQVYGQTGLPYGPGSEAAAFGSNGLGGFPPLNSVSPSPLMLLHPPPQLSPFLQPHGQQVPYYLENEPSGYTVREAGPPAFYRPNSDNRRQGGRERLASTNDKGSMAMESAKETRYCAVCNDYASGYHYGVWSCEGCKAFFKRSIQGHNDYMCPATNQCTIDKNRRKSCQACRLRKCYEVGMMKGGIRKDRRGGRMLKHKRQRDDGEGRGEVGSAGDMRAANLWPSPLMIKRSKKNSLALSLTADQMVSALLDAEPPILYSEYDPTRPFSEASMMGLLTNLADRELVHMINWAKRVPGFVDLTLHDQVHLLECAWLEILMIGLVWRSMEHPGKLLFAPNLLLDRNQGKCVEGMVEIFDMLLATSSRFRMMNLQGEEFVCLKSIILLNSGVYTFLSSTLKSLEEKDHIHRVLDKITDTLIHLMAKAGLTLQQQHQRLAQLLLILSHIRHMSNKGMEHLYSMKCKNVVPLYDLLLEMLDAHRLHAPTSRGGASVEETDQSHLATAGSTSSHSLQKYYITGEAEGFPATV
Method in brief: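 MCF-7 cells stably carrying an ERE-luciferase reporter were stimulated with 1 nM estradiol and treated with compound. Luciferase luminescence was read from passive-lysis-buffer lysates.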

[2] = biological target: T2, Androgen receptor (Homo sapiens) (UniProt P10275); assay: Displacement of androgen from androgen receptor (unknown origin) by Polarscreen competitor green assay
T2 sequence (whole entry): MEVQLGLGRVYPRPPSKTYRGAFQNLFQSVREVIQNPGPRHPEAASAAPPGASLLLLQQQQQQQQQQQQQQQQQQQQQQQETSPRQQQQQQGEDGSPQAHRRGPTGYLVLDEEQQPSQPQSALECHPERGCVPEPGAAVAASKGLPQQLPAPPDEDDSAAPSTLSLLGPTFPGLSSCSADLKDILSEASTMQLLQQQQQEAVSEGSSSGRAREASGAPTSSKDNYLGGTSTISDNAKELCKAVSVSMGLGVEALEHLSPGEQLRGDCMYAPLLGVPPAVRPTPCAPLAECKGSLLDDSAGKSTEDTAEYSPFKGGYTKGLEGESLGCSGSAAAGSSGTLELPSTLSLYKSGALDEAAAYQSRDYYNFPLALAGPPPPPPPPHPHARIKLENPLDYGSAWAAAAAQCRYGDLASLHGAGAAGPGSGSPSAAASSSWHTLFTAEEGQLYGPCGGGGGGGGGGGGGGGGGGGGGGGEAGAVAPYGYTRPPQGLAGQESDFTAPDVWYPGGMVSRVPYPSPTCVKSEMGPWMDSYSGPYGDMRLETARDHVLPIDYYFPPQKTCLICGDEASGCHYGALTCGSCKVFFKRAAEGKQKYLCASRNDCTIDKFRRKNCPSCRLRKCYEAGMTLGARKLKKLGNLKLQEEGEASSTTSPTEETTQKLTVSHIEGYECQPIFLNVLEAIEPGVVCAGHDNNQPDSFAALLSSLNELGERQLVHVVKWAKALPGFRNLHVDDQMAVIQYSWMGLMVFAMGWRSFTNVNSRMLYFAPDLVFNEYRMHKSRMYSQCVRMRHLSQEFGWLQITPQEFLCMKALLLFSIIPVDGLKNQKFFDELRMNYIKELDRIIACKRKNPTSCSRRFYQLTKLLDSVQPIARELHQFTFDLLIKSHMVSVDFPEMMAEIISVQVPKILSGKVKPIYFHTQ

[3] = system: T3, Androgen receptor (Homo sapiens), P10275 [Y594D]; assay: Inhibition of human androgen receptor Y594D mutant expressed in human PC3 cells assessed as inhibition of transcription activity after 24 hrs by luciferase reporter gene assay; format: cell-based; settings: PC-3
T3 sequence (whole entry): T2 sequence (whole entry) with Y594D
Method in brief: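 PC3 cells were starved 5 days in RPMI 1640 with 5% charcoal-stripped serum and seeded at 5000 cells/well. After 24 h they were cotransfected with AR-V7 or hAR mutant plasmid plus 50 ng ARR3tk-luciferase. At 48 h post-transfection, compounds were added for 24 h with 0.1 nM R1881. Luminescence was read from passive-lysis-buffer lysates; mutant tests used 10 μM.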

inhibition [1]	Activity [2]	inhibition [3]	inhibition [2]	SMILES
inactive	inactive	inactive		c1ccc(-c2csc(N3CCOCC3)n2)cc1
inactive		inactive	inactive	Brc1ncn(-c2csc(N3CCOCC3)n2)c1Br
